# Test results taken from ChEMBL document CHEMBL1641411, “Synthesis and optimization of novel 4,4-disubstituted cyclohexylbenzamide derivatives as potent 11β-HSD1 inhibitors” (Bioorg Med Chem Lett, 2011).
# The source made the active and inactive calls. The calls are words filed in the database; no cut-off is given here.
# Legend:
# [1] = test system: Cynomolgus monkey; conditions: Macaca fascicularis; 4 to 100 mg/kg
# [2] = Metabolic stability in human liver microsomes assessed as compound turnover at 30 mins; type: ADME, Microsome; conditions: read-out: Stability
# In short: (§1)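 Compounds incubated with human or rat liver microsomes; percent turnover of parent measured at 30 min.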
# [3] = Plasma concentration in cynomolgus monkey at 4 mg/kg, po after 2 hrs by LC/MS/MS analysis; type: ADME, organism-based, Macaca fascicularis; parameters: dose 4 mg/kg, route oral
# In short: (§2)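 Monkeys given oral doses of 4, 20 or 100 mg/kg in 1% methylcellulose/1% Tween 80 in sterile water, 5–6 animals per group. Plasma collected 2 h after dosing for drug concentration.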
# [4] = Plasma concentration in cynomolgus monkey at 20 mg/kg, po after 2 hrs by LC/MS/MS analysis; type: ADME, organism-based, Macaca fascicularis; parameters: dose 20 mg/kg, route oral
# In short: as §2
# [5] = Metabolic stability in rat liver microsomes assessed as compound turnover at 30 mins; type: ADME, Microsome; conditions: read-out: Stability
# In short: as §1
# [6] = Clearance in cynomolgus monkey; type: ADME, organism-based, Macaca fascicularis; conditions: in vivo
# [7] = Bioavailability in cynomolgus monkey; type: ADME, organism-based, Macaca fascicularis; conditions: in vivo
# [8] = molecular target: T1, Nuclear receptor subfamily 1 group I member 2 (Homo sapiens, UniProt O75469); assay: Activation of PXR relative to control; parameters: concentration or dose not given beside the values
# T1 sequence (O75469 whole entry): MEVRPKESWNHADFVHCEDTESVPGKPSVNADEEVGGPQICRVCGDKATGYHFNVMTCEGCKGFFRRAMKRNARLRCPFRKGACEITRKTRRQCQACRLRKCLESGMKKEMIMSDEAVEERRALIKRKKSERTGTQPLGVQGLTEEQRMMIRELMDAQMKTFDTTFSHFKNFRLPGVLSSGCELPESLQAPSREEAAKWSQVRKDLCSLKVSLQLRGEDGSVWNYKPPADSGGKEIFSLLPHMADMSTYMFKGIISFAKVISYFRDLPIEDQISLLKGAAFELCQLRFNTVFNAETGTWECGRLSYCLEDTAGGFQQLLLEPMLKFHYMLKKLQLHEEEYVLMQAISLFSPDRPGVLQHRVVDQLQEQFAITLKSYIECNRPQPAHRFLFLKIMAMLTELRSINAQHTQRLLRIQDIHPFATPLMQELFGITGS
# In short: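 PXR activation measured with compound at 2 µM, expressed as % of control.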
# [9] = Inhibition of cynomolgus monkey 11beta-HSD1 assessed as inhibition of conversion of [3H]cortisone to [3H]cortisol by scintillation proximity assay; parameters: species or system Macaca fascicularis
# [10] = Plasma concentration in cynomolgus monkey at 100 mg/kg, po after 2 hrs by LC/MS/MS analysis; type: ADME, organism-based, Macaca fascicularis; parameters: dose 100 mg/kg, route oral
# In short: as §2
# [11] = Half life in rat at 0.5 mg/kg, iv; type: ADME, organism-based; parameters: dose 0.5 mg/kg, route intravenous; conditions: in vivo
# In short: (§3)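 Rat PK: single iv dose of 0.5 mg/kg, with a separate oral dose of 2.0 mg/kg. Clearance, Vdss and half-life come from the iv arm. Oral AUC and %F come from the po arm.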
# [12] = AUC in rat at 2 mg/kg, po; type: ADME, organism-based; parameters: dose 2 mg/kg, route oral; conditions: plasma
# In short: as §3
# [13] = molecular target: 11-beta-hydroxysteroid dehydrogenase 1 (Rattus norvegicus, UniProt P16232); assay: Inhibition of rat 11beta-HSD1 assessed as inhibition of conversion of [3H]cortisone to [3H]cortisol by scintillation proximity assay
# [14] = Volume of distribution at steady state in rat at 0.5 mg/kg, iv and 2 mg/kg, po; type: ADME, organism-based; conditions: in vivo, read-out: Vdss
# In short: as §3
# [15] = test system: Rattus norvegicus; assay: Ex vivo inhibition of 11beta-HSD1 in Sprague-Dawley rat assessed as inhibition of conversion of [3H]cortisone to [3H]cortisol at 20 mg/kg, po; type: functional
# In short: (§4)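 Sprague–Dawley rats dosed orally at 4, 20 or 100 mg/kg; killed 2 h post-dose. Epididymal fat isolated and incubated in media containing [3H]-cortisone; rat 11β-HSD1 activity read as [3H]-cortisol formed. Reported as % inhibition over vehicle-dosed animals.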
# [16] = Oral bioavailability in rat at 2 mg/kg; type: ADME, organism-based; conditions: in vivo
# In short: as §3
# [17] = Clearance in rat at 0.5 mg/kg, iv and 2 mg/kg, po; type: ADME, organism-based; conditions: in vivo
# In short: as §3
# [18] = test system: Rattus norvegicus; assay: Ex vivo inhibition of 11beta-HSD1 in Sprague-Dawley rat assessed as inhibition of conversion of [3H]cortisone to [3H]cortisol at 4 mg/kg, po; type: functional
# In short: as §4
# [19] = test system: Rattus norvegicus; assay: Ex vivo inhibition of 11beta-HSD1 in Sprague-Dawley rat assessed as inhibition of conversion of [3H]cortisone to [3H]cortisol at 100 mg/kg, po; type: functional
# In short: as §4
# Sequence of 11-beta-hydroxysteroid dehydrogenase 1 (P16232 whole entry): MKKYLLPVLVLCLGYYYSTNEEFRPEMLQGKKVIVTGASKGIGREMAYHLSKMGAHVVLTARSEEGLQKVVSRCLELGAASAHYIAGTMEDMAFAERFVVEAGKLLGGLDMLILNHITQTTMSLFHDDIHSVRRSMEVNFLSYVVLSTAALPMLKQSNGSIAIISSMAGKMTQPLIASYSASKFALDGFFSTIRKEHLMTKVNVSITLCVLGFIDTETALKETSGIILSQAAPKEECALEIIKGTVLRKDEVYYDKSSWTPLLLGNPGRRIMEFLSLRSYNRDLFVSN
SMILES,metabolised at 0.5 h [2],metabolised at 0.5 h [5],Activity [8],other results
C[C@](O)(c1ccc(C(=O)N(C2CC2)[C@H]2CC[C@](CCC(N)=O)(c3ccc(F)cc3)CC2)cc1)C(F)(F)F,< 10%,< 10%,,
C[C@](O)(c1ccc(C(=O)N(C2CC2)[C@H]2CC[C@](CCC#N)(c3ccccc3)CC2)cc1)C(F)(F)F,10%,51%,,
C[C@](O)(c1ccc(C(=O)N(C2CC2)[C@H]2CC[C@](CC(N)=O)(c3ccccc3)CC2)cc1)C(F)(F)F,< 10%,< 10%,< 5%,
C[C@](O)(c1ccc(C(=O)N(C2CC2)[C@H]2CC[C@](CO)(c3ccccc3)CC2)cc1)C(F)(F)F,10%,32%,< 5%,
C[C@](O)(c1ccc(C(=O)N(C2CC2)[C@H]2CC[C@](COC(N)=O)(c3ccccn3)CC2)cc1)C(F)(F)F,< 10%,< 10%,,half-life [11]: 4.2 h; AUC [12]: 6180 ng·h/mL; IC50 [13]: 220 nM; Vd [14]: 1.24 L/kg; inhibition in vivo at 20 mg/kg [15]: 44%; bioavailability [16]: 64%; clearance [17]: 3.5 mL/min/kg; inhibition in vivo at 4 mg/kg [18]: 14%; inhibition in vivo at 100 mg/kg [19]: 72%
C[C@](O)(c1ccc(C(=O)N(C2CC2)[C@H]2CC[C@](COC(N)=O)(c3ccc(F)cc3)CC2)cc1)C(F)(F)F,< 10%,< 10%,,
C[C@](O)(c1ccc(C(=O)N(C2CC2)[C@H]2CC[C@](CC#N)(c3ccccc3)CC2)cc1)C(F)(F)F,19%,17%,9%,
C[C@](O)(c1ccc(C(=O)N(C2CC2)[C@H]2CC[C@](COC(N)=O)(c3cscn3)CC2)cc1)C(F)(F)F,< 10%,< 10%,,half-life [11]: 4.5 h; AUC [12]: 618 ng·h/mL; IC50 [13]: 30 nM; Vd [14]: 3.7 L/kg; inhibition in vivo at 20 mg/kg [15]: 38%; bioavailability [16]: 25%; clearance [17]: 13.7 mL/min/kg; inhibition in vivo at 4 mg/kg [18]: 6%; inhibition in vivo at 100 mg/kg [19]: 75%
C[C@](O)(c1ccc(C(=O)N(C2CC2)[C@H]2CC[C@](COC(N)=O)(c3ccc(F)cn3)CC2)cc1)C(F)(F)F,< 10%,< 10%,,
C[C@](O)(c1ccc(C(=O)N(C2CC2)[C@H]2CC[C@](CCC(N)=O)(c3ccccn3)CC2)cc1)C(F)(F)F,< 10%,< 10%,,
C[C@](O)(c1ccc(C(=O)N(C2CC2)[C@H]2CC[C@](COC(N)=O)(c3ccccc3F)CC2)cc1)C(F)(F)F,< 10%,< 10%,,half-life [11]: 5.2 h; AUC [12]: 6790 ng·h/mL; IC50 [13]: 144 nM; Vd [14]: 1.28 L/kg; inhibition in vivo at 20 mg/kg [15]: 43%; bioavailability [16]: 48%; clearance [17]: 2.5 mL/min/kg; inhibition in vivo at 4 mg/kg [18]: 27%; inhibition in vivo at 100 mg/kg [19]: 70%

# More lines, main results first:
metabolised at 0.5 h [2],metabolised at 0.5 h [5],Activity [8],SMILES,other results
< 10%,< 10%,< 5%,C[C@](O)(c1ccc(C(=O)N(C2CC2)[C@H]2CC[C@](CCC(N)=O)(c3ccccc3)CC2)cc1)C(F)(F)F,inhibition [1]: Active; concentration at 2 h [3]: 151 ng/mL; concentration at 2 h [4]: 2000 ng/mL; clearance [6]: 1 mL/min/kg; bioavailability [7]: 81%; IC50 [9]: 22 nM; concentration at 2 h [10]: 1710 ng/mL
< 10%,< 10%,< 5%,CC(=O)NC[C@]1(c2ccccc2)CC[C@H](N(C(=O)c2ccc([C@](C)(O)C(F)(F)F)cc2)C2CC2)CC1,
< 10%,< 10%,< 5%,C[C@](O)(c1ccc(C(=O)N(C2CC2)[C@H]2CC[C@](COC(N)=O)(c3ccccc3)CC2)cc1)C(F)(F)F,half-life [11]: 3.9 h; AUC [12]: 2770 ng·h/mL; IC50 [13]: 86 nM; Vd [14]: 1 L/kg; inhibition in vivo at 20 mg/kg [15]: 43%; bioavailability [16]: 20%; clearance [17]: 2.67 mL/min/kg; inhibition in vivo at 4 mg/kg [18]: 23%; inhibition in vivo at 100 mg/kg [19]: 71%
< 10%,< 10%,< 5%,C[C@](O)(c1ccc(C(=O)N(C2CC2)[C@H]2CC[C@](O)(C3CC3)CC2)cc1)C(F)(F)F,
< 10%,< 10%,6%,C[C@](O)(c1ccc(C(=O)N(C2CC2)[C@H]2CC[C@](CCO)(c3ccccc3)CC2)cc1)C(F)(F)F,
< 10%,< 10%,,C[C@](O)(c1ccc(C(=O)N(C2CC2)[C@H]2CC[C@](CCC(N)=O)(c3ccccc3F)CC2)cc1)C(F)(F)F,
< 10%,21%,< 5%,C[C@](O)(c1ccc(C(=O)N(C2CC2)[C@H]2CC[C@](CNS(C)(=O)=O)(c3ccccc3)CC2)cc1)C(F)(F)F,
